Test results from ChEMBL document CHEMBL1833904, “Antiplasmodial and antiproliferative pseudoguaianolides of Athroisma proteiforme from the Madagascar Dry Forest” (J Nat Prod, 2011).

Columns and labels:
A2780 = assay: Antiproliferative activity against human A2780 cells; format: cell-based
Plasmodium falciparum [1] = assay: Antiplasmodial activity against chloroquine-resistant Plasmodium falciparum Dd2 after 72 hrs by SYBR green 1 dye based fluorometric method; format: functional, organism-based; conditions: Dd2, 72 h
Procedure, shortened: (§1)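 Sorbitol-synchronised ring-stage cultures (>95% rings), final 1% hematocrit and 0.5% parasitemia, added to prewarmed wells holding sample diluted in complete medium from DMSO stock. Incubated 72 h at 37 °C under 90% N, 5% O2, 5% CO2. SYBR Green I added, 1 h at 37 °C, fluorescence ex 490/em 530 nm. Triplicate IC50s averaged (±S.E.M.); chloroquine positive control.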

Plasmodium falciparum [2] = assay: Resistance factor, ratio of IC50 for chloroquine-resistant Plasmodium falciparum Dd2 to IC50 for chloroquine-sensitive Plasmodium falciparum HB3; format: functional
Plasmodium falciparum [3] = assay: Antiplasmodial activity against chloroquine-sensitive Plasmodium falciparum HB3 after 72 hrs SYBR green 1 dye based by fluorometric method; format: functional, organism-based; conditions: HB3, 72 h; procedure, shortened: as §1

Compound	IC50 (A2780)	IC50 (Plasmodium falciparum [1])	Ratio IC50 (Plasmodium falciparum [2])	IC50 (Plasmodium falciparum [3])
C=C1C(=O)O[C@H]2C[C@@H](C)[C@@H]3[C@@H](OC(=O)C(C)C)C[C@@H](OC(C)=O)[C@@]3(C)[C@H](O)[C@H]12 [ATHROLIDE B]	2500 nM	–	–	–
C=C1C(=O)O[C@@H]2[C@@H](C)[C@@H]3C=CC(=O)[C@@]3(C)[C@@H](OC(=O)/C(C)=C\C)[C@H]1[C@H]2OC(=O)CC(C)(C)O (relative stereo)	570 nM	–	–	–
C=C1C(=O)O[C@@H]2[C@@H](C)[C@@H]3C=CC(=O)[C@@]3(C)[C@@H](OC(=O)/C(C)=C\C)[C@H]1[C@H]2OC(=O)CC(C)(O)CC (relative stereo)	380 nM	–	–	–
C=C1C(=O)O[C@@H]2[C@@H](C)[C@@H]3C=CC(=O)[C@@]3(C)[C@@H](OC(=O)/C=C(\C)CC)[C@H]1[C@H]2OC(=O)CC(C)(O)CC (relative stereo)	1900 nM	–	–	–
C=C1C(=O)O[C@H]2C[C@@H](C)[C@@H]3[C@@H](OC(=O)C(C)C)C[C@@H](OC(C)=O)[C@@]3(C)[C@@H](OC(C)=O)[C@H]12 [ATHROLIDE A]	2100 nM	32700 nM	1	34300 nM
CC(=O)O[C@H]1C(=O)[C@@]2(C)[C@H]([C@H](OC(=O)c3ccccc3)[C@]3(O)C[C@H](OC(=O)[C@H](O)[C@@H](NC(=O)c4ccccc4)c4ccccc4)C(C)=C1C3(C)C)[C@]1(OC(C)=O)CO[C@@H]1C[C@@H]2O [PACLITAXEL]	17 nM	–	–	–
